MEKK2 mut-MEK5 – signal of MEK5 binding to mutant human MEKK2 PB1 domain; bead flow cytometry, Alexa488-MEK5 binding to MEKK2 mutant; percent response, % at 10 µM; 0.35% of 290,000 active; AID 1530; in the data active means percent response above about 24%, passing the limit was not always enough
ABCB1 inh – human ABCB1 inhibition, ABCG2 as counter-screen; P08183; CCRF-Adr cells, JC-1 efflux, flow cytometry; inhibition, % at 6.6 µM; 0.067% of 190,000 active; AID 1326; in the data active means inhibition above about 40%;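 further: higher value means more JC-1 retained so stronger ABCB1 efflux block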
MEKK3 PB1 HTS – raises or lowers MEK5 binding to the human MEKK3 PB1 domain | AID 1529 | bead-based flow cytometry, Alexa488-MEK5 binding to MEKK3; actives lie on both sides; 0 = blocked by unlabeled MEK5, 100 = vehicle | binding response (% of control), % at 10 µM | 1.4% of 290,000 active | Q99759;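 active means binding response more than 3 SD above or below the average of its plate-row segment, actives on both sides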;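 further: Alexa488 bead fluorescence after subtracting the streptavidin-only scavenger bead signal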
ABCG2 inh – human ABCG2 inhibition, ABCB1 as counter-screen; 0.1% of 190,000 active; inhibition, % at 6.6 µM; AID 1325; Q9UNQ0; IgMXP3 cells, JC-1 efflux, flow cytometry;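 active means inhibition above 80%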
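material = IgMXP3 (ABCG2) plus far-red-tagged CCRF-Adr (ABCB1) cells | amount = 3 million cells/mL, equal mix of both lines | also added = JC-1 transporter substrate | dosing = one concentration, 6.6 µM final | schedule = 10 min at 25 °C | measured by = flow cytometric JC-1 green MFI at 530 nm | read-out basis = percent efflux inhibition, scaled nicardipine 100% to DMSO 0%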
MEKK2 WT-MEK5 – raises or lowers MEK5 binding to wildtype human MEKK2 PB1 domain; Q9Y2U5; bead flow cytometry, Alexa488-MEK5 binding to MEKK2 WT; actives lie on both sides; binding response (% of control), % at 10 µM; 1.1% of 290,000 active; AID 1531; in the data active means binding response below about 67% or above about 130%
MEKK2wt confirm – raises or lowers MEK5 binding to wildtype human MEKK2, retest. shares compounds with MEKK3 PB1 HTS. bead flow cytometry, Alexa488-MEK5 binding to MEKK2 WT; actives lie on both sides. binding response (% of control), % at 10 µM. 2.4% of 5,900 active; in the data active means binding response below about 16% or above about 210%; inactive means in between
MEKK2mut confirm – signal of MEK5 binding to mutant human MEKK2, retest; shares compounds with MEKK3 PB1 HTS; bead flow cytometry, Alexa488-MEK5 binding to MEKK2 mutant; percent response, % at 10 µM; 2% of 5,900 active; in the data active means percent response mostly above about 71%, no sharp cut-off; inactive means mostly below about 38%;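 further: higher means compound restores mutant binding toward wildtype level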
MEKK3 confirm – MEKK3-MEK5 PB1 inhibition, single concentration confirmation; bead flow cytometry, Alexa488-MEK5 binding to MEKK3; hits give low values; binding response (% of control), % at 10 µM; shares compounds with MEKK3 PB1 HTS; 1.8% of 5,900 active; AID 1894;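 active means binding response below 72% of control, or above a set upper limit, though filed actives all read lower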
A number is an active result; [ ] = another dose, or the depositor's remark. The list is not random: actives were taken first. Their share in the collection is about 2.3%.

What do the screens show for `CC1Cc2ccccc2N1C(=O)CO/N=C/c1ccccc1OC(F)F` (configuration not stated)?
MEKK2 mut-MEK5: inactive; ABCB1 inh: inactive; MEKK3 PB1 HTS: 10[inhibitor]; ABCG2 inh: inactive; MEKK2 WT-MEK5: inactive; MEKK2wt confirm: inactive; MEKK2mut confirm: inactive; MEKK3 confirm: inactive

What do the screens show for `Cc1ccc2nc(C)c(CN3CCN(c4ccc([N+](=O)[O-])cc4Cl)CC3)n2c1`?
MEKK2 mut-MEK5: inactive; MEKK3 PB1 HTS: inactive; MEKK2 WT-MEK5: inactive

What do the screens show for `Cc1cccc(C(=O)OCc2cnc(Cl)s2)c1`?
MEKK2 mut-MEK5: inactive; ABCB1 inh: inactive; MEKK3 PB1 HTS: 15[inhibitor]; ABCG2 inh: inactive; MEKK2 WT-MEK5: 25[inhibitor]; MEKK2wt confirm: inactive; MEKK2mut confirm: inactive; MEKK3 confirm: inactive

What do the screens show for `O=C(NC(NC(=S)Nc1ccccc1O)C(Cl)(Cl)Cl)c1ccco1` (configuration not stated)?
MEKK2 mut-MEK5: inactive; ABCB1 inh: inactive; MEKK3 PB1 HTS: inactive; ABCG2 inh: inactive; MEKK2 WT-MEK5: inactive

What do the screens show for `CCOC(=O)c1c(NC(=O)c2c(C(=O)O)cccc2[N+](=O)[O-])sc2c1CCCC2`?
MEKK2 mut-MEK5: inactive; MEKK3 PB1 HTS: inactive; MEKK2 WT-MEK5: inactive

What do the screens show for `CN(C)c1ccc(/C=C2\SC(N3CCCCC3)=NC2=O)cc1`?
MEKK2 mut-MEK5: inactive; MEKK3 PB1 HTS: inactive; MEKK2 WT-MEK5: inactive

What do the screens show for `CC(=O)N1CCC(C(=O)NC2CCCc3c2cnn3-c2cc(F)cc(F)c2)CC1` (configuration not stated)?
MEKK2 mut-MEK5: inactive; MEKK3 PB1 HTS: inactive; MEKK2 WT-MEK5: inactive

What do the screens show for `CC(Sc1nc(-c2ccccc2)cs1)C(=O)Nc1ccc(Cl)cn1` (configuration not stated)?
MEKK2 mut-MEK5: inactive; ABCB1 inh: inactive; MEKK3 PB1 HTS: 149; ABCG2 inh: inactive; MEKK2 WT-MEK5: inactive; MEKK2wt confirm: inactive; MEKK2mut confirm: inactive; MEKK3 confirm: inactive

What do the screens show for `O=C(CCN1N=C(c2ccccc2)CCC1=O)NCC1CCCO1` (configuration not stated)?
MEKK2 mut-MEK5: inactive; MEKK3 PB1 HTS: inactive; MEKK2 WT-MEK5: inactive

How did CCn1c(O)c(/C=C2\C=NN=C2c2ccccc2)sc1=S do in these assays?
MEKK2 mut-MEK5: inactive; MEKK3 PB1 HTS: inactive; MEKK2 WT-MEK5: inactive

What do the screens show for `Cc1cc(Nc2ncc(Cl)cc2Cl)n(-c2ccccn2)n1`?
MEKK2 mut-MEK5: inactive; ABCB1 inh: inactive; MEKK3 PB1 HTS: inactive; ABCG2 inh: inactive; MEKK2 WT-MEK5: inactive

What do the screens show for `CC(C)(Cc1ccc(O)cc1)NC(=O)CC(=O)N=Nc1c(O)[nH]c2ccc(Br)cc12`?
MEKK2 mut-MEK5: inactive; ABCB1 inh: inactive; MEKK3 PB1 HTS: 21[inhibitor]; ABCG2 inh: inactive; MEKK2 WT-MEK5: inactive; MEKK2wt confirm: inactive; MEKK2mut confirm: inactive; MEKK3 confirm: inactive

What do the screens show for `Cc1cccc(CSC2=NCCN2S(=O)(=O)c2ccc(F)cc2)c1`?
MEKK2 mut-MEK5: inactive; MEKK3 PB1 HTS: inactive; MEKK2 WT-MEK5: inactive

What do the screens show for `CCOC(=O)c1c(-c2ccc(F)cc2)csc1/N=C/N(C)C`?
MEKK2 mut-MEK5: inactive; ABCB1 inh: inactive; MEKK3 PB1 HTS: 129.0; ABCG2 inh: inactive; MEKK2 WT-MEK5: inactive; MEKK2wt confirm: inactive; MEKK2mut confirm: inactive; MEKK3 confirm: inactive

Results for CCCc1ccc2oc(C(=O)N(C)CCn3ccnc3C)c(C)c2c1 ?
MEKK2 mut-MEK5: 24.0; MEKK3 PB1 HTS: inactive; MEKK2 WT-MEK5: inactive; MEKK2wt confirm: inactive; MEKK2mut confirm: inactive; MEKK3 confirm: inactive

Results for CCOC(=O)c1c(CSc2ccc(C)cc2)n(C)c2cc(Br)c(O)c(CN(C)C)c12 ?
MEKK2 mut-MEK5: inactive; ABCB1 inh: inactive; MEKK3 PB1 HTS: inactive; ABCG2 inh: inactive; MEKK2 WT-MEK5: 145; MEKK2wt confirm: inactive; MEKK2mut confirm: inactive; MEKK3 confirm: inactive

Results for CCCCC1=CC2=CC(=O)C(C)(OC(=O)CC)C(=O)C2=CN1CCc1ccccn1 (configuration not stated) ?
MEKK2 mut-MEK5: inactive; MEKK3 PB1 HTS: inactive; MEKK2 WT-MEK5: inactive

Results for CC(=O)NCCOc1cccc2ccccc12 ?
MEKK2 mut-MEK5: inactive; ABCB1 inh: inactive; MEKK3 PB1 HTS: inactive; ABCG2 inh: inactive; MEKK2 WT-MEK5: inactive

Results for Cc1ccc(NC2CCCN(C(=O)C3CCCCC3)C2)cc1C (configuration not stated) ?
MEKK2 mut-MEK5: inactive; MEKK3 PB1 HTS: inactive; MEKK2 WT-MEK5: inactive

Results for O=C(CN1C(=O)c2cccnc2Oc2ccc(Cl)cc21)NC1CCCCC1 ?
MEKK2 mut-MEK5: inactive; MEKK3 PB1 HTS: inactive; MEKK2 WT-MEK5: inactive

How did CCOC(=O)c1ccc(NC(=S)N(CCCN2CCCC(C)C2)Cc2cccs2)cc1 (configuration not stated) do in these assays?
MEKK2 mut-MEK5: inactive; ABCB1 inh: inactive; MEKK3 PB1 HTS: inactive; ABCG2 inh: inactive; MEKK2 WT-MEK5: 142; MEKK2wt confirm: inactive; MEKK2mut confirm: inactive; MEKK3 confirm: inactive

What do the screens show for `COc1cccc(NC(=O)CSc2nc3c(sc4ccccc43)c(=O)n2CCN(C)C)c1`?
MEKK2 mut-MEK5: inactive; ABCB1 inh: inactive; MEKK3 PB1 HTS: inactive; ABCG2 inh: inactive; MEKK2 WT-MEK5: 147; MEKK2wt confirm: inactive; MEKK2mut confirm: inactive; MEKK3 confirm: inactive

What do the screens show for `Cc1oc(-c2ccc(-c3ccccc3)cc2)nc1CN(CCO)C(C)C`?
MEKK2 mut-MEK5: inactive; MEKK3 PB1 HTS: inactive; MEKK2 WT-MEK5: inactive

What do the screens show for `Cc1c(C(=O)OC(C)C)sc(N)c1C(=O)OC(C)C`?
MEKK2 mut-MEK5: inactive; ABCB1 inh: inactive; MEKK3 PB1 HTS: 131; ABCG2 inh: inactive; MEKK2 WT-MEK5: inactive; MEKK2wt confirm: inactive; MEKK2mut confirm: inactive; MEKK3 confirm: inactive

What do the screens show for `COc1ccc(C(=O)O)cc1S(=O)(=O)N1CCCc2ccccc21`?
MEKK2 mut-MEK5: inactive; MEKK3 PB1 HTS: inactive; MEKK2 WT-MEK5: inactive

What do the screens show for `COc1ccc(S(=O)(=O)N2CCC(C(=O)NCC3CCCCC3)CC2)cc1`?
MEKK2 mut-MEK5: inactive; MEKK3 PB1 HTS: inactive; MEKK2 WT-MEK5: inactive

What do the screens show for `CC(C)Oc1c(N2CCOCC2)c(=O)c1=O`?
MEKK2 mut-MEK5: inactive; MEKK3 PB1 HTS: inactive; MEKK2 WT-MEK5: inactive

Bioassay records from PubChem BioAssay.
